How the values were obtained:
Chenopodium album = assay: Herbicidal activity against Chenopodium album assessed as reduction in plant growth measured 21 days after compound post-emergence spray application; type: functional
Summary of the method: (§1)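 GR50 = rate giving 50% growth reduction, scored 21 days after postemergence spray. Application rates are expressed in kg/ha.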

Echinochloa crus-galli = assay: Herbicidal activity against Echinochloa crus-galli (barnyard grass) assessed as reduction in plant growth measured 21 days after compound post-emergence spray application; type: functional; summary of the method: as §1
[1] = target: T1, 4-hydroxyphenylpyruvate dioxygenase (Arabidopsis thaliana, UniProt P93836); assay: Inhibition of Arabidopsis thaliana 4-hydroxyphenylpyruvate dioxygenase
T1 sequence (P93836 whole entry): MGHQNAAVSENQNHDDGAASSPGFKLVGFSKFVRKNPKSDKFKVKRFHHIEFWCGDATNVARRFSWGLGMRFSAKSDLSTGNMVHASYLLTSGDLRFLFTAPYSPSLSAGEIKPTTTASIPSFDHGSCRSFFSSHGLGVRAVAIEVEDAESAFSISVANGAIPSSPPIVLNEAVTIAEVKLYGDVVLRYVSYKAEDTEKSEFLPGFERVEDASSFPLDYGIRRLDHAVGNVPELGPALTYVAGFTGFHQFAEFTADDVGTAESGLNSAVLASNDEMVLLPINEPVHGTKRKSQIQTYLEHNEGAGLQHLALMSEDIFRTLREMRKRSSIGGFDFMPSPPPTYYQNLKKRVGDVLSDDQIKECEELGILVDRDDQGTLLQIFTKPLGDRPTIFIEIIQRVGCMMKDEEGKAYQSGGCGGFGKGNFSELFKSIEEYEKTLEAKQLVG
Summary of the method: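 Recombinant Arabidopsis thaliana HPPD enzyme, assayed by a previously published method.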

Abutilon theophrasti = assay: Herbicidal activity against Abutilon theophrasti (velvetleaf) assessed as reduction in plant growth measured 21 days after compound post-emergence spray application; type: functional; summary of the method: as §1
Centaurea cyanus = assay: Herbicidal activity against Centaurea cyanus assessed as reduction in plant growth measured 21 days after compound post-emergence spray application; type: functional
Setaria italica = assay: Herbicidal activity against Setaria italica assessed as reduction in plant growth measured 21 days after compound post-emergence spray application; type: functional

| SMILES | GR50 (Chenopodium album) | GR50 (Echinochloa crus-galli) | IC50 [1] | GR50 (Abutilon theophrasti) | GR50 (Centaurea cyanus) | GR50 (Setaria italica) |
| --- | --- | --- | --- | --- | --- | --- |
| Cc1nc(C)n(O)c1C(=O)c1ccc(S(C)(=O)=O)c(C2=NOCC2)c1Cl | 0.3 kg/ha | 2 kg/ha | 0.036 µM | >3 kg/ha | – | – |
| CCOc1c(S(=O)(=O)CC)ccc(C(=O)/C(=N\O)C(C)=O)c1Cl | – | >3 kg/ha | 20 µM | – | >3 kg/ha | >3 kg/ha |
| COc1c(S(C)(=O)=O)ccc(C(=O)/C(=N\O)C(C)=O)c1C | – | >3 kg/ha | > 20 µM | – | >3 kg/ha | >3 kg/ha |
| CSc1ccc(C(=O)/C(=N\O)C(C)=O)c(C)c1Cl | – | >3 kg/ha | > 20 µM | – | >3 kg/ha | >3 kg/ha |
| CC(=O)/C(=N/O)C(=O)c1ccc(S(C)(=O)=O)c(C2=NOCC2)c1Cl | – | 2.5 kg/ha | 13 µM | – | >3 kg/ha | >3 kg/ha |
| CCOc1c(S(=O)(=O)CC)ccc(C(=O)c2c(C)ncn2O)c1Cl | 0.4 kg/ha | >0.5 kg/ha | 20 µM | >0.5 kg/ha | – | – |
| CCOc1c(S(=O)(=O)CC)ccc(C(=O)c2c(C)nc(C)n2O)c1Cl | 0.05 kg/ha | 0.5 kg/ha | 0.048 µM | 0.1 kg/ha | – | – |
| CCOc1c(S(=O)(=O)CC)ccc(C(=O)c2c(C)nc(CC)n2O)c1Cl | 0.2 kg/ha | >0.5 kg/ha | 0.071 µM | >0.5 kg/ha | – | – |
| CCOc1c(S(=O)(=O)CC)ccc(C(=O)c2c(C)nc(C(C)C)n2O)c1Cl | 1.5 kg/ha | >3 kg/ha | 0.043 µM | >3 kg/ha | – | – |
| CCOc1c(S(=O)(=O)CC)ccc(C(=O)c2c(C)nc(-c3cccs3)n2O)c1Cl | >3 kg/ha | >3 kg/ha | > 20 µM | >3 kg/ha | – | – |
| CCOc1c(S(=O)(=O)CC)ccc(C(=O)c2c(C)nc(-c3cccn3C)n2O)c1Cl | >3 kg/ha | >3 kg/ha | > 20 µM | >3 kg/ha | – | – |
| CCOc1c(S(=O)(=O)CC)ccc(C(=O)c2c(C)nc(-c3ccccc3)n2O)c1Cl | >0.5 kg/ha | >0.5 kg/ha | > 20 µM | >0.5 kg/ha | – | – |
| CCOc1c(S(=O)(=O)CC)ccc(C(=O)c2c(C)nc(-c3ccc(Cl)cc3Cl)n2O)c1Cl | >0.5 kg/ha | >0.5 kg/ha | > 20 µM | >0.5 kg/ha | – | – |
| CCOc1c(S(=O)(=O)CC)ccc(C(=O)c2c(C)[n+]([O-])c(C)n2O)c1Cl | >3 kg/ha | >3 kg/ha | 0.19 µM | >3 kg/ha | – | – |
| COc1c(S(C)(=O)=O)ccc(C(=O)c2c(C)nc(C)n2O)c1C | 0.06 kg/ha | >1 kg/ha | 18 µM | 0.7 kg/ha | – | – |
| CSc1ccc(C(=O)c2c(C)nc(C)n2O)c(C)c1Cl | >0.5 kg/ha | >0.5 kg/ha | > 20 µM | >0.5 kg/ha | – | – |
| Cc1nc(C)n(O)c1C(=O)c1ccc(S(C)(=O)=O)cc1Cl | >0.5 kg/ha | >0.5 kg/ha | > 20 µM | >0.5 kg/ha | – | – |
| Cc1nc(C)n(O)c1C(=O)c1ccc(S(C)(=O)=O)c2ncccc12 | >1 kg/ha | >1 kg/ha | > 20 µM | >1 kg/ha | – | – |
| Cc1cc(C)c(C(=O)c2c(C)nc(C)n2O)c(C)c1 | >3 kg/ha | >3 kg/ha | > 20 µM | >3 kg/ha | – | – |
| Cc1[nH]n(C)c(=O)c1C(=O)c1ccc(S(C)(=O)=O)c(C2=NOCC2)c1Cl | <0.01 kg/ha | <0.01 kg/ha | 0.19 µM | <0.01 kg/ha | – | – |

Source: ChEMBL document CHEMBL3046350, “Design, synthesis and herbicidal activity of new iron chelating motifs for HPPD-inhibitors” (Bioorg Med Chem, 2009)
